Assay results from ChEMBL document CHEMBL5042517, “Discovery, X-ray Crystallography, and Anti-inflammatory Activity of Bromodomain-containing Protein 4 (BRD4) BD1 Inhibitors Targeting a Distinct New Binding Site” (J Med Chem, 2022).
Active and inactive are the calls of the source. The rule behind the calls is not given here.

Assays:
[1] = Antiinflammatory activity in human SAEC assessed as inhibition of Poly(I:C) induced CIG5 expression pretreated for 24 hrs followed by Poly(I:C) addition for 4 hrs by qRT-PCR analysis; format: functional, cell-based
How it was run: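 Poly(I:C) 10 μg/mL then added for 4 h. CIG5 or IL-6 mRNA measured by qRT-PCR (ΔΔCt, PPIA normalized). IC50 from a four-parameter fit, mean ± SD of three independent runs.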

[2] = molecular target: Bromodomain-containing protein 3 (Homo sapiens, UniProt Q15059); assay: Binding affinity BRD3 BD1 (unknown origin) incubated for 1 hr by TR-FRET assay
Sequence of Bromodomain-containing protein 3 (Q15059 whole entry): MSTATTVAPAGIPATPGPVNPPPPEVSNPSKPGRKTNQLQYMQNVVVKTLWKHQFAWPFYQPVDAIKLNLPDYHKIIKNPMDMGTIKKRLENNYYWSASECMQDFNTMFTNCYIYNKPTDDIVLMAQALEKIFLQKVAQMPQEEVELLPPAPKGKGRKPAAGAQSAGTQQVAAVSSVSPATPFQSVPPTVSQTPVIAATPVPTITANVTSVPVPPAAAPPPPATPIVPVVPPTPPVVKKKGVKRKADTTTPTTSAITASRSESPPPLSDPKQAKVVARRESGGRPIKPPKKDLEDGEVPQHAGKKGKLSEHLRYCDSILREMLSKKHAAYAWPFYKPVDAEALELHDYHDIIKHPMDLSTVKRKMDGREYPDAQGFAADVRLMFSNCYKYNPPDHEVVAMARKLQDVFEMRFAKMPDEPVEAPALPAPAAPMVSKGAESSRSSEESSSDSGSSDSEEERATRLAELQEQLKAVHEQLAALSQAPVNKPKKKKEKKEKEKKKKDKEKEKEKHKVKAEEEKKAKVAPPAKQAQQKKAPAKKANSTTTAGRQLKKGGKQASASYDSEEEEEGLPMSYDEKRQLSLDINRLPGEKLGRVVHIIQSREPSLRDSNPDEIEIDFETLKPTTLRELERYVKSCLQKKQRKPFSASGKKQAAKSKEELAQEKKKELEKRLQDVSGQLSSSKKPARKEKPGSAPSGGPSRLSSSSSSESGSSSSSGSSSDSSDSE

[3] = Half life in rat at 20 mg/kg, po; format: ADME, organism-based; conditions: in vivo
[4] = Cmax in rat at 10 mg/kg, iv; format: ADME, organism-based; set-up: route intravenous, dose 10 mg/kg; conditions: in vivo
[5] = Volume of distribution at steady state in rat at 10 mg/kg, iv; format: ADME, organism-based; conditions: in vivo, read-out: Vdss
[6] = molecular target: T1, Bromodomain-containing protein 4 (Homo sapiens, UniProt O60885); assay: Binding affinity to wild type human BRD4 BD2 (349 to 461 residues) expressed in bacterial competent cells assessed as increase in thermal stability by thermal shift assay
[7] = molecular target: T1, Bromodomain-containing protein 4
[8] = system: Bromodomain-containing protein 4 (Homo sapiens), O60885 [E151A]
Mus musculus [9] = assay: Antiinflammatory activity in C57BL/6 mouse model of poly(I:C)-induced acute airway inflammation assessed as decrease in KC level in BALF at 10 mg/kg, po administered 1 day prior to poly(I:C) stimulation; format: functional, organism-based
[10] = system: Bromodomain-containing protein 4 (Homo sapiens), O60885 [E151A]; remark: listed apart in the source
[11] = AUC (0 to t) in rat at 10 mg/kg, iv; format: ADME, organism-based; set-up: dose 10 mg/kg; conditions: in vivo
SAEC = assay: Antiinflammatory activity in human SAEC assessed as decrease in H3K122Ac accumulation by immunofluorescence analysis; format: functional, cell-based
How it was run: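 Immortalized human small airway epithelial cells stimulated with poly(I:C) at 10 μg/mL. H3K122Ac detected by immunofluorescence and quantified as fold change in total fluorescence intensity.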

[12] = molecular target: T1, Bromodomain-containing protein 4; remark: listed apart in the source
[13] = molecular target: T1, Bromodomain-containing protein 4; remark: listed apart in the source
[14] = molecular target: T1, Bromodomain-containing protein 4; remark: listed apart in the source
Mus musculus [15] = assay: Antiinflammatory activity in C57BL/6 mouse model of poly(I:C)-induced acute airway inflammation assessed as inhibition of neutrophilic inflammation around medium sized airways at 10 mg/kg, po administered 1 day prior to poly(I:C) stimulation by H and E staining based analysis; format: functional; set-up: scale not given: the % may be the effect or the level left
[16] = molecular target: T1, Bromodomain-containing protein 4; remark: listed apart in the source
Mus musculus [17] = assay: Antiinflammatory activity in C57BL/6 mouse model of poly(I:C)-induced acute airway inflammation assessed as decrease in neutrophils level in BALF at 10 mg/kg, po administered 1 day prior to poly(I:C) stimulation; format: functional, organism-based
[18] = Cmax in rat at 20 mg/kg, po; format: ADME, organism-based; set-up: route oral, dose 20 mg/kg; conditions: in vivo
Mus musculus [19] = assay: Antiinflammatory activity in C57BL/6 mouse model of poly(I:C)-induced acute airway inflammation assessed as decrease in CIG5 gene expression in lung tissue at 10 mg/kg, po administered 1 day prior to poly(I:C) stimulation; format: functional, organism-based
[20] = molecular target: T1, Bromodomain-containing protein 4; remark: listed apart in the source

- IC50 [1]: 200 nM
- IC50 [2]: 2180 nM
- half-life [3]: 3.7 h
- Cmax [4]: 1920 ng/mL
- Vd [5]: 16 L/kg
- Activity [6]: inactive
- ΔTm [7]: 0.8 °C
- ΔTm [8]: 0.5 °C
- ΔTm [10]: 0.1 °C
- AUC(0-t) [11]: 2170 ng·h/mL
- ΔTm [12]: 0.9 °C
- ΔTm [13]: 0.6 °C
- ΔTm [14]: 4.5 °C
- ΔTm [16]: 0.6 °C
- Cmax [18]: 86.9 ng/mL
- ΔTm [20]: 15.7 °C
Structure (SMILES): O=C(Nc1ccc(C(F)(F)F)cc1)Nc1ccc(S(=O)(=O)N2CCC[C@H]2CN2CCOCC2)cc1
- Activity (Mus musculus [9]): inactive
- Activity (SAEC): Active
- Activity (Mus musculus [15]): 100%
- Activity (Mus musculus [17]): Active
- Activity (Mus musculus [19]): inactive
